Bioassay records (PubChem BioAssay)
core dimer inh = blocks dimerization of HCV core protein. TR-FRET GST/Flag-core106 dimerization, 1536-well. AID 1899. 300,000 compounds, 0.33% hits. inhibition, % at 5 µM;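 active = inhibition above the mean of all tested compounds plus 3 SD, set per screening campaign, cut at about 45% in these data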
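System: GST/Flag-tagged HCV core106 proteins. Incubation: compound-protein-antibody incubation 4 h at 22.5 °C. Technique: HTRF with 340 nm excitation, 617/671 nm emission. Medium: KF-containing HEPES buffer, pH 7.45, DTT, CHAPS, BSA. Read-out: inhibition (%) from 671 over 617 nm ratio. Also added: Eu(K)-anti-GST 90 ng/mL plus XL665-anti-Flag 1 µg/mL.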
EBNA-1 inh = blocks EBNA-1 binding to DNA | EBNA-1 DNA binding, fluorescence polarization | inhibition, % at 14.8 µM | 300,000 compounds, 0.34% hits | AID 1950; in the data active = inhibition above about 28%
PP1 inh = blocks human PP1-alpha phosphatase, a PP5 counter-screen | P62136 | purified PP1alpha, OMFP fluorescence | inhibition, % at 6.7 µM | 320,000 compounds, 0.9% hits | AID 2235;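 active = inhibition above the mean inhibition of all tested compounds plus 3 SD, computed separately for each screening campaign, cut at about 15% in these data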
Target sequence (P62136 whole entry, looked up): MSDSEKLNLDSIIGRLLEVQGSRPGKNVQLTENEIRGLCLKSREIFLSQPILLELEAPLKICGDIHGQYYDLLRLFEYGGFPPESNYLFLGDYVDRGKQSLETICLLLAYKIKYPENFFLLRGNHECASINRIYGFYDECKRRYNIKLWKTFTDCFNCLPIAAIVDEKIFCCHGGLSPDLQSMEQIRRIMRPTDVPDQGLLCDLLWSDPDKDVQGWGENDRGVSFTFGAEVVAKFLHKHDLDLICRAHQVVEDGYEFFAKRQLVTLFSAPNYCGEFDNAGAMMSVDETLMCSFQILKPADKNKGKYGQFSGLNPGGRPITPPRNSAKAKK
HCV NS3 hel inh = inhibitors of Hepatitis C virus NS3 helicase | NS3 helicase DNA unwinding, Cy5 molecular beacon fluorescence | inhibition, % at 10.9 µM | 290,000 compounds, 0.56% hits;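 active = inhibition above the mean of all tested compounds plus 3 SD, set per campaign, cut at about 35% in these data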;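 note: 0% = DMSO wells and 100% = thioflavine S control wells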
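Test system: hepatitis C virus NS3 helicase domain fragment enzyme. Also added: annealed dual-labelled DNA beacon duplex, ATP-started. Timing: 60 min unwinding reaction at 25 °C after ATP addition. Technique: Cy5 fluorescence. Measure: % inhibition of unwinding.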
ZTA DNA inh = ZTA (EBV) inhibition in EBNA-1 counter-screen | P03206 | ZTA-DNA binding, fluorescence polarization | inhibition, % at 11 µM | 320,000 compounds, 0.15% hits | AID 2234; in the data active = inhibition above about 33%
Target sequence (P03206 whole entry, looked up): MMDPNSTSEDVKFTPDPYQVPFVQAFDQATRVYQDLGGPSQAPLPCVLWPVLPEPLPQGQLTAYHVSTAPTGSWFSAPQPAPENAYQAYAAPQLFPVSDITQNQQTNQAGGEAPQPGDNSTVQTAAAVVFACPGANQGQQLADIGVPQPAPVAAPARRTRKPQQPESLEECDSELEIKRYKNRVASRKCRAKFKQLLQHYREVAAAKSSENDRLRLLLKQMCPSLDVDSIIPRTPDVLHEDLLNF
NS3 helicase cf = confirmation of Hepatitis C virus NS3 helicase inhibitors. shares compounds with HCV NS3 hel inh. NS3 helicase DNA unwinding, Cy5 molecular beacon fluorescence. inhibition, % at 10.9 µM. 1,600 compounds, 31% hits. AID 1943;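 active = inhibition above the mean of all tested compounds plus 3 SD, cutoff set per campaign, cut at about 36% in these data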
DNA FID counter = counter-screen for HCV NS3 helicase inhibitors: DNA intercalator displacement | shares compounds with HCV NS3 hel inh | DNA fluorescent intercalator displacement, fluorescence | inhibition, % at 7.9 µM | 1,600 compounds, 4% hits | AID 1945; in the data active = inhibition above about 37%;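 note: 0% = vehicle and 100% = reference compound; higher means more displacement of ethidium bromide from the DNA hairpin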
The depositor's hits bear a star; · = no result given; + = active, no number. This is a sample that favours compounds with a hit; in the whole collection about 1.9% have one here.

SMILES	core dimer inh	EBNA-1 inh	PP1 inh	HCV NS3 hel inh	ZTA DNA inh	others
CC(OC(=O)CNS(=O)(=O)c1ccc(C#N)cc1)C(=O)Nc1cccc(C#N)c1 (stereo not given)	-1	-6	-1	·	-2
O=C(CN1C(=O)c2cccc3cccc1c23)Nc1ccc(S(=O)(=O)N2CCOCC2)cc1	-3	-21	-1	-15	3
O=C(NC(=S)NC1CCSC1=O)c1ccc([N+](=O)[O-])cc1 (stereo not given)	4	1	-2	43*	-1	NS3 helicase cf=-17;DNA FID counter=13
O=C(N/N=C/c1ccc([N+](=O)[O-])o1)c1cc(-c2cccc(Br)c2)nc2ccccc12	71*	-10	16*	41*	-7	NS3 helicase cf=38*;DNA FID counter=18
Cc1onc(-c2c(Cl)cccc2Cl)c1C(=O)N1C(C)CCCC1C (stereo not given)	-8	2	-1	28	-6
COc1ccc(OC)c(NC(=O)CSc2ccc(-c3ccco3)nn2)c1	43	7	1	45*	-11	NS3 helicase cf=-20;DNA FID counter=-13
CSc1sccc1/C=C(/C#N)C(=O)c1ccco1	-1	-12	2	38*	-21	NS3 helicase cf=-37;DNA FID counter=10
Cc1ccc(OCc2n[nH]c(=S)n2-c2ccc(Br)cc2)cc1	4	-4	3	37*	-9	NS3 helicase cf=0;DNA FID counter=-22
COCCn1c(=S)[nH]c2ccc(N(C)C)cc2c1=O	-10	-12	-2	39*	-3	NS3 helicase cf=-9;DNA FID counter=6
COC(=O)c1ccc(N2NC(=O)/C(=C/c3cc(OC)c(O)c(OC)c3)C2=O)cc1	-2	-9	8	61*	-4	NS3 helicase cf=17;DNA FID counter=13
Cc1cc2c(cc1S(=O)(=O)N1CCCCC1)OCC(=O)N2	-3	5	-2	15	-2
Cc1cc(C)n2nc(SCc3ccccc3)nc2n1	2	-6	-6	-13	-2
CCOC(=O)c1cc(-c2ccc(N3CCOCC3)cc2)nn1-c1ccccc1C(=O)O	22	-5	14	14	-10
COc1cc(NC(=O)C(=O)NNC(=O)C2CCCCC2)c(OC)cc1Cl	-5	-2	-3	36*	1	NS3 helicase cf=-12;DNA FID counter=-8
O=C(CSc1nc2ccccc2n1Cc1ccccc1Cl)N/N=C/c1ccccc1C(=O)O	19	2	5	40*	11	NS3 helicase cf=50*;DNA FID counter=-15
Cc1cccnc1NC(=O)C1CC(=O)N(c2ccc3c(c2)OCCO3)C1 (stereo not given)	13	4	-1	·	10
C1CN(CC23CC4CC(CC(C4)C2)C3)CCO1	-1	-2	-5	-4	-5
CCn1c(NN)nc2sc3c(c2c1=O)CCC3	55*	-11	2	19	-3
O=C(Nc1ccc2c(c1)C(=O)NC2=O)c1cccc(C(F)(F)F)c1	2	-15	-2	25	-7
N#CC1=C2SC=C(c3ccc(Br)cc3)N2CCCC1=O	3	-6	3	-11	-1
Cn1cccc1Cc1nnc(SCC(=O)NCc2ccco2)n1-c1ccc(F)cc1	-3	-7	0	39*	5	NS3 helicase cf=-16;DNA FID counter=-46
CCOc1cc(C(=O)Nc2ccc(N3CCN(S(C)(=O)=O)CC3)cc2)cc(OCC)c1OCC	14	-2	-3	39*	9	NS3 helicase cf=-2;DNA FID counter=-29
O=C1CCc2cc(NS(=O)(=O)c3ccc([N+](=O)[O-])cc3)cc3c2N1CCC3	-1	5	-2	·	2
COc1cc(C(=O)N/C(=C/c2ccc(F)cc2)C(=O)NC(C(=O)O)c2ccccc2)cc(OC)c1OC (stereo not given)	-8	-12	5	37*	-23	NS3 helicase cf=-13;DNA FID counter=-10
CC(=O)OCC1=C(C(=O)O)N2C(=O)C(NC(=O)Cn3nc(C(F)F)c(Cl)c3C)C2SC1 (stereo not given)	2	-7	1	40*	8	NS3 helicase cf=18;DNA FID counter=-9
SMILES	core dimer inh	EBNA-1 inh	PP1 inh	HCV NS3 hel inh	ZTA DNA inh	others
CCOC(=O)C1(Cc2cccc(Cl)c2)CCCN(C(=O)CCSC)C1 (stereo not given)	4	-4	2	-5	-5
Cc1cc2c(n1-c1ccc(C(=O)O)cc1)CCCCC2	·	·	·	54*	·	NS3 helicase cf=71*;DNA FID counter=-8
CN1CCN(c2ccc(NC(=S)NC(=O)/C=C/c3ccco3)cc2)CC1	-12	-12	4	-54	-6
CCCCc1ccc(NC(=S)Nc2ccc(Nc3ccc(OC)cc3)cc2)cc1	-2	-5	4	-29	-22
O=C(CNc1ccc2ccccc2c1)N/N=C/c1ccc([N+](=O)[O-])o1	-8	-22	12	55*	-17	NS3 helicase cf=0;DNA FID counter=11
Cc1ccc(S(=O)(=O)/N=C2/NC(=O)/C(=C\c3ccco3)S2)cc1	8	-6	2	38*	-8	NS3 helicase cf=67*;DNA FID counter=-3
O=C1OC(/C=C/c2ccc(Cl)cc2)=NC/1=C/c1ccco1	21	-3	4	41*	12	NS3 helicase cf=-2;DNA FID counter=3
COc1ccccc1CCC(=O)Nc1cc(S(=O)(=O)N2CCOCC2)ccc1N1CCCC1	-2	-3	-5	·	-3
O=C(O)c1ccc(N/N=C/c2ccc(-c3ccc(Cl)cc3Cl)o2)cc1	15	12	13	36*	23	NS3 helicase cf=53*;DNA FID counter=17
Clc1ccc(CSc2ccc(-c3cccnc3)nn2)cc1	1	-3	6	2	13
Cc1nc2c(C(=O)NCc3ccccc3Cl)c[nH]n2c(=O)c1Cl	12	3	14	56*	13	NS3 helicase cf=46*;DNA FID counter=6
Fc1ccc(CSc2ccc3nnc(-c4cccnc4)n3n2)cc1	7	4	-2	-8	19
O=C(O)CC(c1cccc2ccccc12)n1cccc1 (stereo not given)	-4	2	-3	67*	-19	NS3 helicase cf=-20;DNA FID counter=1
O=C(O)/C(=C\c1cccc([N+](=O)[O-])c1)c1ccc(S(=O)(=O)N2CCCCC2)s1	7	8	2	44*	-20	NS3 helicase cf=54*;DNA FID counter=-14
COc1cc(OC)cc(C(=O)NNC(=O)C(=O)Nc2cc(OC)c(Cl)cc2OC)c1	7	5	-1	7	6
CCCCN(CC)S(=O)(=O)c1ccc(C(=O)Nc2nnc(-c3ccccc3Cl)o2)cc1	25	12	8	13	-3
COc1ccc(-c2nc(=S)c3c([nH]2)Oc2ccc(C)cc2C3)cc1O	-5	-4	-1	53*	9	NS3 helicase cf=12;DNA FID counter=-16
CCC(=O)N1CC2(CC(c3cccc(NC(=O)CC(c4ccccc4)c4ccccc4)c3)=NO2)C[C@H]1C(N)=O (stereo not given in full)	-3	12	-1	·	5
CCc1cc(=O)oc2cc(C)c(CN3CCCCC3)c(O)c12	16	6	8	36*	5	NS3 helicase cf=-24;DNA FID counter=-5
CC(=O)c1cc(F)ccc1OCC(=O)N1CCCc2ccccc21	12	9	-1	-11	-1
